# Source: PMC7551138 (Alzheimer's & Dementia : Translational Research & Clinical …, 2020)
# Assays:
# [1] = tested on: healthy elderly subjects; assay: Monitoring of treatment‐emergent adverse events; type: in vivo, human; conditions: 16 mg oral, single dose; within 24 hours after administration
# Method in brief: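 Randomised, double-blind, placebo-controlled trial in healthy subjects aged ≥65 (n=48; 12 active:4 placebo per cohort, placebos pooled). Intranasal test compound 5.5, 11 or 22 mg or 0.9% NaCl b.i.d. for 7 days, 6 h between doses. The 11 mg active subjects later got one open-label oral 16 mg dose of the parent drug. Safety was tracked by TEAEs, nasal examination, vital signs, ECG and safety bloods.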
# [2] = 4 mg/kg in mice; cited from earlier work
compound,measurement,setting,value
"COc1ccc2c3c1O[C@H]1C[C@@H](O)C=C[C@@]31CCN(C)C2 [galantamine, reference compound]",TEAEs within 24 hours: All gastrointestinal disorders,[1],8 (66.7) number of subjects (percentage
same,TEAEs within 24 hours: Any events,[1],10 (83.3) number of subjects (percentage
same,TEAEs within 24 hours: Diarrhea,[1],1 (8.3) number of subjects (percentage
same,TEAEs within 24 hours: Nausea,[1],5 (41.7) number of subjects (percentage
same,TEAEs within 24 hours: Vomiting,[1],5 (41.7) number of subjects (percentage
same,brain‐to‐blood ratio,[2],2.1
